Experimental findings from ChEMBL document CHEMBL3297741, “Cytotoxic cleistanthane and cassane diterpenoids from the entomogenous fungus Paraconiothyrium hawaiiense” (J Nat Prod, 2014) are described below.

pIC50: −log10 of the molar value. Calls of active or inactive are those of the source. The rule behind the calls is not given here.

Holding throughout (assay type): functional, cell-based
The subject of test [1] is HeLa. In words: Cytotoxicity against human HeLa cells after 48 hrs by […]. Summed up: (§1)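 MTS read-out. Cells were seeded at (2−5) × 10^3 per well, depending on growth rate, and attached overnight. Medium was then replaced with medium holding serial dilutions of compound from 100 mM DMSO stocks, with 0.1% DMSO vehicle and cisplatin control. Plates were incubated 48 h at 37 °C in humidified 5% CO2. MTS was added for 90 min at 37 °C in the dark, and absorbance read at 490 nm. Triplicate runs gave IC50.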

In test [2] the test system is HCT-116. The test can be described thus: Cytotoxicity against human HCT116 cells after 48 hrs by […]. The following applies: HCT-116, 48 h. Summed up:
as §1

In test [3] the test system is A549. The test can be described thus: Cytotoxicity against human A549 cells after 48 hrs by […]. The following applies: A549, 48 h. Summed up:
as §1

The nature of test [4]: Cytotoxicity against human T24 cells after 48 hrs by […]. The following applies: T-24, 48 h. Summed up: as §1
In test [5] the test system is MCF7. In words: Cytotoxicity against human MCF7 cells after 48 hrs by […]. The following applies: MCF7, 48 h. Summed up: as §1
In test [6] the test system is A549. The test can be described thus: Cytotoxicity against human A549 cells at 50 uM after 48 hrs by […]. Summed up: (§2)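 Single concentration of 50 μM tested in the MTS proliferation assay. Cells were seeded at (2−5) × 10^3 per well and attached overnight. Compound was diluted in medium from 100 mM DMSO stock, alongside a 0.1% DMSO vehicle. Plates were incubated 48 h at 37 °C in humidified 5% CO2. MTS was added for 90 min at 37 °C, then absorbance read at 490 nm. Run in triplicate.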

In another test the test system is T-24. In words: Cytotoxicity against human T24 cells at 50 uM after 48 hrs by […]. Summed up: as §2
The test system of test [7] is HeLa. In words: Cytotoxicity against human HeLa cells at 50 uM after 48 hrs by […]. Summed up:
as §2

The test system of test [8] is HCT-116. The test can be described thus: Cytotoxicity against human HCT116 cells at 50 uM after 48 hrs by […]. Summed up: as §2
The test system of test [9] is MCF7. In words: Cytotoxicity against human MCF7 cells at 50 uM after 48 hrs by […] assay. Summed up:
as §2

Turning to `C=C[C@@H]1C(=C)CC[C@H]2[C@H]1C[C@H]1OC(=O)[C@@]3(C)[C@H](O)CC[C@@]2(C)[C@@]13O`, the pIC50 in the test on HeLa [1] is 4.30.

Take `C=C[C@@H]1C(=C)CC[C@H]2[C@H]1C[C@H]1OC(=O)[C@@]3(C)[C@H](OC(C)=O)CC[C@@]2(C)[C@@]13O`: the pIC50 with HCT-116 [2] is 4.43; with A549 [3], 4.36; in test [4] it was 4.68; with HeLa [1] it was 4.36; in the test with MCF7 [5], 4.63.

As for `C=CC1=CC[C@H]2[C@@H](CC(=O)[C@@]3(O)[C@@]4(C)C(=O)O[C@H]4CC[C@]23C)[C@H]1C`, the inhibition entry with A549 [6], with T-24, with HeLa [7], in the test on HCT-116 [8] and in the test with MCF7 [9] was “inactive” each time.

Take `C=C[C@@H]1C(=C)CC[C@H]2[C@H]1CC(=O)[C@@]1(O)[C@@]3(C)C(=O)O[C@H]3CC[C@]21C`: the pIC50 in the test with HCT-116 [2] was 5.21; in the test on A549 [3] it was 5.13; in test [4], 5.37; in the test with HeLa [1] it was 5.55; with MCF7 [5], 5.13.

The term pIC50 denotes the IC50 on a negative log10 scale, so that one unit is a factor of ten.
